Test results as given in ChEMBL document CHEMBL5058577, “EUbOPEN Chemogenomics Library 2 (Multiplex)” (2022).

System: U2OS
Test: Multiplex assay against U2OS
Format: toxicity, cell-based
Conditions: human
Method in brief: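 With compound added, live cells were imaged on a CQ1 microscope at 37°C and 5% CO2; staining with Hoechst33342, BioTracker Green Microtubule Cytoskeleton Dye, MitoTracker Red and Annexin V Alexa Fluor 680 had been done at seeding. The CellPathfinder machine-learning gating scheme split cells into Hoechst high-intensity objects or normal cells, normal cells into healthy, pyknosed or fragmented nuclei, and pyknosed cells into mitotic or apoptotic. The tubulin, mitochondrial-mass and membrane-permeability phenotypes are per cents of healthy-nucleus cells.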

[1] = 12 h, 1 µM, compound concentration 1 uM, replicate 1
[2] = 12 h, 1 µM, compound concentration 1 uM, replicate 2
[3] = 12 h, 10 µM, compound concentration 10 uM, replicate 1
[4] = 12 h, 10 µM, compound concentration 10 uM, replicate 2
[5] = 24 h, 1 µM, compound concentration 1 uM, replicate 1
[6] = 24 h, 1 µM, compound concentration 1 uM, replicate 2
[7] = 24 h, 10 µM, compound concentration 10 uM, replicate 1
[8] = 24 h, 10 µM, compound concentration 10 uM, replicate 2
[9] = 48 h, 1 µM, compound concentration 1 uM, replicate 1
[10] = 48 h, 1 µM, compound concentration 1 uM, replicate 2
[11] = 48 h, 10 µM, compound concentration 10 uM, replicate 1
[12] = 48 h, 10 µM, compound concentration 10 uM, replicate 2

With `CC1(COc2ccc3c(c2)ncn3-c2ccc3cccc(N4CCC(N)CC4)c3n2)COC1` [CRENOLANIB] the “Population Apoptotic (%)” value [1] was 58%, the “Population Fragmented Nuclei (%)” value [1] was 36% and the “Population Healthy Nuclei (%)” value [1] was 50%. For the same compound, the “Population Hoechst High Intensity Objects (%)” value [1] was 9%, the “Population Membrane Permeable-Phenotype (%)” value [1] was 87% and the “Population Mitochondria Different-Phenotype (%)” value [1] was 51%. For the same compound, the “Population Mitotic Cells (%)” value [1] was 41%, the “Population Normal (%)” value [1] was 90% and the “Population Pyknosed Nuclei (%)” value [1] was 13%. For the same compound, the “Population Tubulin-Different-Phenotype (%)” value [1] was 92%, the “Total Cell Count” value [1] was 143 and the “Population Apoptotic (%)” value [2] was 25%. For the same compound, the “Population Fragmented Nuclei (%)” value [2] was 28%, the “Population Healthy Nuclei (%)” value [2] was 60% and the “Population Hoechst High Intensity Objects (%)” value [2] was 13%. For the same compound, the “Population Membrane Permeable-Phenotype (%)” value [2] was 82%, the “Population Mitochondria Different-Phenotype (%)” value [2] was 73% and the “Population Mitotic Cells (%)” value [2] was 75%. For the same compound, the “Population Normal (%)” value [2] was 86%, the “Population Pyknosed Nuclei (%)” value [2] was 10% and the “Population Tubulin-Different-Phenotype (%)” value [2] was 88%. The “Total Cell Count” value [2] was 86, the “Population Apoptotic (%)” value [3] was 81% and the “Population Fragmented Nuclei (%)” value [3] was 43%. The “Population Healthy Nuclei (%)” value [3] was 11%, the “Population Hoechst High Intensity Objects (%)” value [3] was 21% and the “Population Membrane Permeable-Phenotype (%)” value [3] was 76%. The “Population Mitochondria Different-Phenotype (%)” value [3] was 80%, the “Population Mitotic Cells (%)” value [3] was 18% and the “Population Normal (%)” value [3] was 78%. For the same compound, the “Population Pyknosed Nuclei (%)” value [3] was 44%, the “Population Tubulin-Different-Phenotype (%)” value [3] was 88% and the “Total Cell Count” value [3] was 274. For the same compound, the “Population Apoptotic (%)” value [4] was 92%, the “Population Fragmented Nuclei (%)” value [4] was 37% and the “Population Healthy Nuclei (%)” value [4] was 21%. The “Population Hoechst High Intensity Objects (%)” value [4] was 24%, the “Population Membrane Permeable-Phenotype (%)” value [4] was 47% and the “Population Mitochondria Different-Phenotype (%)” value [4] was 76%. The “Population Mitotic Cells (%)” value [4] was 7%, the “Population Normal (%)” value [4] was 75% and the “Population Pyknosed Nuclei (%)” value [4] was 41%. For the same compound, the “Population Tubulin-Different-Phenotype (%)” value [4] was 85%, the “Population Apoptotic (%)” value [5] was 71% and the “Population Fragmented Nuclei (%)” value [5] was 39%. For the same compound, the “Population Healthy Nuclei (%)” value [5] was 45%, the “Population Hoechst High Intensity Objects (%)” value [5] was 9% and the “Population Membrane Permeable-Phenotype (%)” value [5] was 71%. For the same compound, the “Population Mitochondria Different-Phenotype (%)” value [5] was 62%, the “Population Mitotic Cells (%)” value [5] was 28% and the “Population Normal (%)” value [5] was 90%. The “Population Pyknosed Nuclei (%)” value [5] was 14%, the “Population Tubulin-Different-Phenotype (%)” value [5] was 87% and the “Total Cell Count” value [5] was 156. For the same compound, the “Population Apoptotic (%)” value [6] was 54%, the “Population Fragmented Nuclei (%)” value [6] was 25% and the “Population Healthy Nuclei (%)” value [6] was 62%. The “Population Hoechst High Intensity Objects (%)” value [6] was 10%, the “Population Membrane Permeable-Phenotype (%)” value [6] was 67% and the “Population Mitochondria Different-Phenotype (%)” value [6] was 67%. For the same compound, the “Population Mitotic Cells (%)” value [6] was 45%, the “Population Normal (%)” value [6] was 89% and the “Population Pyknosed Nuclei (%)” value [6] was 12%. For the same compound, the “Population Tubulin-Different-Phenotype (%)” value [6] was 72%, the “Total Cell Count” value [6] was 98 and the “Population Apoptotic (%)” value [7] was 93%. The “Population Fragmented Nuclei (%)” value [7] was 46%, the “Population Healthy Nuclei (%)” value [7] was 8% and the “Population Hoechst High Intensity Objects (%)” value [7] was 37%. The “Population Membrane Permeable-Phenotype (%)” value [7] was 42%, the “Population Mitochondria Different-Phenotype (%)” value [7] was 50% and the “Population Mitotic Cells (%)” value [7] was 6%. The “Population Normal (%)” value [7] was 62%, the “Population Pyknosed Nuclei (%)” value [7] was 45% and the “Population Tubulin-Different-Phenotype (%)” value [7] was 50%. The “Total Cell Count” value [7] was 254, the “Population Apoptotic (%)” value [8] was 100% and the “Population Fragmented Nuclei (%)” value [8] was 53%. For the same compound, the “Population Healthy Nuclei (%)” value [8] was 11%, the “Population Hoechst High Intensity Objects (%)” value [8] was 36% and the “Population Membrane Permeable-Phenotype (%)” value [8] was 44%. The “Population Mitochondria Different-Phenotype (%)” value [8] was 77%, the “Population Mitotic Cells (%)” value [8] was 0% and the “Population Normal (%)” value [8] was 63%. The “Population Pyknosed Nuclei (%)” value [8] was 34%, the “Population Tubulin-Different-Phenotype (%)” value [8] was 77% and the “Population Apoptotic (%)” value [9] was 88%. The “Population Fragmented Nuclei (%)” value [9] was 41%, the “Population Healthy Nuclei (%)” value [9] was 43% and the “Population Hoechst High Intensity Objects (%)” value [9] was 8%. The “Population Membrane Permeable-Phenotype (%)” value [9] was 35%, the “Population Mitochondria Different-Phenotype (%)” value [9] was 40% and the “Population Mitotic Cells (%)” value [9] was 12%. The “Population Normal (%)” value [9] was 91%, the “Population Pyknosed Nuclei (%)” value [9] was 14% and the “Population Tubulin-Different-Phenotype (%)” value [9] was 44%. The “Total Cell Count” value [9] was 186, the “Population Apoptotic (%)” value [10] was 62% and the “Population Fragmented Nuclei (%)” value [10] was 37%. The “Population Healthy Nuclei (%)” value [10] was 48%, the “Population Hoechst High Intensity Objects (%)” value [10] was 4% and the “Population Membrane Permeable-Phenotype (%)” value [10] was 53%. The “Population Mitochondria Different-Phenotype (%)” value [10] was 37%, the “Population Mitotic Cells (%)” value [10] was 37% and the “Population Normal (%)” value [10] was 95%. For the same compound, the “Population Pyknosed Nuclei (%)” value [10] was 13%, the “Population Tubulin-Different-Phenotype (%)” value [10] was 51% and the “Population Apoptotic (%)” value [11] was 100%. For the same compound, the “Population Fragmented Nuclei (%)” value [11] was 51%, the “Population Healthy Nuclei (%)” value [11] was 11% and the “Population Hoechst High Intensity Objects (%)” value [11] was 42%. The “Population Membrane Permeable-Phenotype (%)” value [11] was 43%, the “Population Mitochondria Different-Phenotype (%)” value [11] was 37% and the “Population Mitotic Cells (%)” value [11] was 0%. The “Population Normal (%)” value [11] was 58%, the “Population Pyknosed Nuclei (%)” value [11] was 37% and the “Population Tubulin-Different-Phenotype (%)” value [11] was 56%. The “Total Cell Count” value [11] was 250, the “Population Fragmented Nuclei (%)” value [12] was 57% and the “Population Healthy Nuclei (%)” value [12] was 13%. For the same compound, the “Population Hoechst High Intensity Objects (%)” value [12] was 29%, the “Population Membrane Permeable-Phenotype (%)” value [12] was 50% and the “Population Mitochondria Different-Phenotype (%)” value [12] was 35%. The “Population Normal (%)” value [12] was 70%, the “Population Pyknosed Nuclei (%)” value [12] was 28% and the “Population Tubulin-Different-Phenotype (%)” value [12] was 28%. The “Total Cell Count” value [12] was 144.
